Measured values: publication PMC6929040 (ACS Synthetic Biology, 2019)
Entries after “also recorded” stand apart in the source; their conditions may differ.

Experiments:
human 5-HTR4b = human 5-HTR4b (Homo sapiens, UniProt Q13639); assay: Luciferase-based 5-HTR4b assay in yeast; format: cell-based; details: for confirmation as 5-HTR4b ligand by dose response curves: 5-HTR4b assay strain vs control strain with blank plasmid in lieu of 5-HTR4b; for anti-infection library screening result (Z-score): 403-member library; for anti-infection library screening result (Z-score) / natural products library screening result (Z-score normalized to serotonin): singlets; for natural products library screening result (Z-score normalized to serotonin): 803-member library
Chain of human 5-HTR4b (Q13639 whole entry): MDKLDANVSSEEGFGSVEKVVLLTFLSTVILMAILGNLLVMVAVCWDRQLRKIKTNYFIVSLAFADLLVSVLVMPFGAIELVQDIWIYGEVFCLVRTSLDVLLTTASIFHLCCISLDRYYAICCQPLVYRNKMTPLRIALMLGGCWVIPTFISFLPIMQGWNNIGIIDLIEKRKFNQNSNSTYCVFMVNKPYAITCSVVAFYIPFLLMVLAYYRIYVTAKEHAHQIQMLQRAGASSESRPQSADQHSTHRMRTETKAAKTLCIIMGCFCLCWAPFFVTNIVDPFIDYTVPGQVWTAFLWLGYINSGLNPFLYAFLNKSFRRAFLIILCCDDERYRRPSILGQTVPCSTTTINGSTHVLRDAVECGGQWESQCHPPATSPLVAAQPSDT

[1] = tested on: human colon epithelial cells (Caco-2); assay: Cell migration assay; format: cell-based; details: Caco-2, 10 μM, 48 h, vs PBS control
Method in brief: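 Caco-2 cells grown at 37 °C, 5% CO2 in high-glucose DMEM with 10% FBS and 1% penicillin-streptomycin. Cells at (1–2) × 10^5 cells/mL were seeded into both wells of culture inserts and left overnight to attach. Inserts were then removed and cells washed twice with PBS. […] Imaged at 0, 24 and 48 h, and the cell-free zone was measured.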

[2] = tested on: human colon epithelial cells (Caco-2); assay: Colon cell wound healing scratch assay; format: cell-based; details: Caco-2 scratch assay, 10 μM, 48 h, vs PBS control
yeast (PPY1808) = assay: Toxicity assessment in yeast; format: cell-based, Saccharomyces cerevisiae; details: yeast incubated 2.5 h, 0, 10 μM, 100 μM

Row | SMILES | confirmation as 5-HTR4b ligand by dose response curves (human 5-HTR4b) | natural products library screening result (Z-score normalized to serotonin) (human 5-HTR4b; 10 μM) | other results
1 | O=C(Nc1ccc(O)cc1)c1ccccc1O [osalmid] | could not confirm |  | anti-infection library screening result (Z-score) (human 5-HTR4b; 1 μM): hits
2 | O=C(CC1NCCCC1O)Cn1cnc2cc(Br)c(Cl)cc2c1=O (centres unmarked) [halofuginone] |  | hits | cell motility (cell migration) [1]: results only in increased wound healing; wound healing [2]: statistically significant increase in wound healing (P < 0.05); also recorded: statistically significantly different than the PBS control (P < 0.05)
3 | Nc1ccc2cc3ccc(N)cc3nc2c1 [proflavine] |  |  | cell motility (cell migration) [1]: did not result in a significant increase; toxicity to yeast (yeast (PPY1808)): toxic at high concentrations; anti-infection library screening result (Z-score) (human 5-HTR4b; 10 μM): hits; wound healing [2]: did not result in a significant increase
4 | NCCc1c[nH]c2ccc(O)cc12 [serotonin] |  | hits | signal increase after activation (human 5-HTR4b; pH = 7, 100 mg/L serotonin, 2 h ligand incubation, 30 min luciferase substrate incubation): 38 fold
5 | CCn1cc(C(=O)O)c(=O)c2ccc(C)nc21 [nalidixic acid] | could not confirm | hits | 
6 | CC[n+]1c(-c2ccccc2)c2cc(N)ccc2c2ccc(N)cc21 [ethidium bromide] | could not confirm |  | anti-infection library screening result (Z-score) (human 5-HTR4b; 10 μM): hits
7 | CCOc1ccc2nc3cc(N)ccc3c(N)c2c1 [ethacridine] |  |  | cell motility (cell migration) [1]: did not result in a significant increase; toxicity to yeast (yeast (PPY1808)): toxic at high concentrations; anti-infection library screening result (Z-score) (human 5-HTR4b; 10 μM): hits; wound healing [2]: did not result in a significant increase
8 | Cc1nc(Nc2ccc(F)cc2)nc(N2CCc3ccccc3C2C)c1C (centres unmarked) [revaprazan] |  |  | cell motility (cell migration) [1]: statistically significantly different than the PBS control (P < 0.01); cell motility (cell migration) ([1]; listed as Revaprazan): significantly (P < 0.01) increase cell motility; toxicity to yeast (yeast (PPY1808)): toxic at high concentrations; anti-infection library screening result (Z-score) (human 5-HTR4b; 1 μM): hits; wound healing [2]: statistically significant increase in wound healing (P < 0.05); also recorded: statistically significantly different than the PBS control (P < 0.05)
9 | COc1ccc(-c2oc3c(CC=C(C)C)c(O)cc(O)c3c(=O)c2O[C@@H]2O[C@@H](C)[C@H](O)[C@@H](O)[C@H]2O)cc1 [baohuoside I] | could not confirm | hits | 
10 | CN(C)CCc1ccc(O)cc1 [hordenine] |  | hits | cell motility (cell migration) [1]: significantly (P < 0.01) increase cell motility; also recorded: statistically significantly different than the PBS control (P < 0.01); anti-infection library screening result (Z-score) (human 5-HTR4b; 10 μM): hits; wound healing [2]: statistically significant increase in wound healing (P < 0.05); also recorded: statistically significantly different than the PBS control (P < 0.05)
11 | N[C@@H](Cc1c[nH]c2ccc(O)cc12)C(=O)O [L-5-HTP, L-5-hydroxytryptophan] |  | hits | 
12 | CC1(C)C2CCC1(C)C(O)C2 (centres unmarked) [borneol] | could not confirm |  | anti-infection library screening result (Z-score) (human 5-HTR4b; 1 μM): hits
13 | O=C(O)CCCc1c[nH]c2ccccc12 [3-indolebutyric acid] | could not confirm | hits | 
14 | NCCc1c[nH]c2ccccc12 [tryptamine] | confirmed | hits | 
15 | O=c1c(-c2ccc(O)cc2)coc2cc(O[C@@H]3O[C@H](CO)[C@@H](O)[C@H](O)[C@H]3O)cc(O)c12 [genistin] | could not confirm | hits | 
16 | O=c1cc(-c2ccccc2)oc2cc(O)c(O)c(O)c12 [baicalein] | could not confirm | hits | 
17 | CN[C@@H]1[C@@H](O)[C@@H](O[C@@H]2[C@@H](O)[C@H](O[C@H]3O[C@H](CN)[C@@H](O)[C@H](O)[C@H]3O)[C@@H](N)C[C@H]2NC(=O)[C@@H](O)CN)OC[C@]1(C)O [isepamicin] | could not confirm |  | anti-infection library screening result (Z-score) (human 5-HTR4b; 1 μM): hits
18 | O=c1c2cc(O[C@@H]3O[C@H](CO)[C@@H](O)[C@H](O)[C@H]3O)c(O)cc2oc2cc(O)c([C@@H]3O[C@H](CO)[C@@H](O)[C@H](O)[C@H]3O)c(O)c12 [neomangiferin] | could not confirm | hits | 
19 | NC(Cc1c[nH]c2ccc(O)cc12)C(=O)O [5-HTP, D/L-5-hydroxytryptophan] | confirmed | hits | 
